Experimental data reported in ChEMBL document CHEMBL1144664, “Design, synthesis, and SAR of new pyrrole-oxindole progesterone receptor modulators leading to 5-(7-fluoro-3,3-dimethyl-2-oxo-2,3-dihydro-1H-indol-5-yl)-1-methyl-1H-pyrrole-2-carbonitrile (WAY-255348)” (J Med Chem, 2008).
Active and inactive are the calls of the source. No cut-off for these calls is given here.

Experiments:
[1] = Volume of distribution at steady state in cynomolgus monkey at […], iv; type: ADME, organism-based, Macaca fascicularis; set-up: dose 0.25 mg/kg, route intravenous; conditions: in vivo, read-out: Vdss
Progesterone receptor = molecular target: T1, Progesterone receptor (Homo sapiens, UniProt P06401); assay: Displacement of [3H]R5020 from human PR in human T47D cells by whole cell assay; type: cell-based
T1 sequence (P06401 whole entry): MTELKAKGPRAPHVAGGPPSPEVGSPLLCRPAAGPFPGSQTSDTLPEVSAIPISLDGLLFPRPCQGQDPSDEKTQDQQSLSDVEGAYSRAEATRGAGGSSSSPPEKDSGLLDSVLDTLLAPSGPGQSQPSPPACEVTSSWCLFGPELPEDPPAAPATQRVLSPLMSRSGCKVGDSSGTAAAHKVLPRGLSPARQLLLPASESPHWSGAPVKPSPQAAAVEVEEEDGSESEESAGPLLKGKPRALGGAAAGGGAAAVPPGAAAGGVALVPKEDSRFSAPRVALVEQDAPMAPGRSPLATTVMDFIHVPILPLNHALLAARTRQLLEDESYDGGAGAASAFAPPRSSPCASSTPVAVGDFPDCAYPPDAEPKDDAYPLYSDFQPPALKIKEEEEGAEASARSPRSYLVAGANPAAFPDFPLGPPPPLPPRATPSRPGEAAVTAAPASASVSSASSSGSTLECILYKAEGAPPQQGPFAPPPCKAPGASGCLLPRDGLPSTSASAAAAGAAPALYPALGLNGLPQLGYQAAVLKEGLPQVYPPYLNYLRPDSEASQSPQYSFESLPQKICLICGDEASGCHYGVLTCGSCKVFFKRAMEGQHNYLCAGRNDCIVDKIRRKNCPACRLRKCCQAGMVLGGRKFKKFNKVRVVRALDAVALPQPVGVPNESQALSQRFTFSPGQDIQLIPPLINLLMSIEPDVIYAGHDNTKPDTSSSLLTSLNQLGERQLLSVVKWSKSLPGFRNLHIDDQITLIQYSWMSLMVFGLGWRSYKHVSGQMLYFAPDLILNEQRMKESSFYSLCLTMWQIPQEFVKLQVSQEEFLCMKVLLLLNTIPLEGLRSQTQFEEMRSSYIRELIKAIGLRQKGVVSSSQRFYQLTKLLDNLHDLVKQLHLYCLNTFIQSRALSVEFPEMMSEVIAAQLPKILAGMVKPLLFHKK

Rhesus monkey = assay: Effect on cell proliferation in rhesus monkey assessed basalis mitotic index; type: functional, Macaca mulatta
In short: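 Adult female rhesus macaques (n=3) with regular cycles dosed 10 mg/(kg·day) po in 2% Tween 80/0.5% methylcellulose with cherry flavoring for 28 days from cycle day 2. Serum estradiol and progesterone measured every 3 days. Necropsy on day 28. Uterine weights are of half the uterus; KI-67 and mitotic indices counted per 1000 cells. Values given as mean ± SE.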

[2] = Plasma clearance in Sprague-Dawley rat at 1 mg/kg, iv; type: ADME, organism-based; set-up: dose 1 mg/kg, route intravenous
In short: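 Female Sprague–Dawley rats dosed as 1-in-4 cassette or discrete studies. iv in DMSO/PEG200 20:80; po in aqueous 2% Tween 80/0.5% methyl cellulose. Parameters reported: C0, Cmax, t1/2, plasma clearance, Vss, AUC0-inf and %F.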

[3] = molecular target: T2, Mineralocorticoid receptor (Homo sapiens) (UniProt P08235); assay: Agonist activity at human MR ligand binding domain receptor expressed in african green monkey COS7 cells by Gal4 hybrid assay; type: cell-based; conditions: COS-7
T2 sequence (whole entry): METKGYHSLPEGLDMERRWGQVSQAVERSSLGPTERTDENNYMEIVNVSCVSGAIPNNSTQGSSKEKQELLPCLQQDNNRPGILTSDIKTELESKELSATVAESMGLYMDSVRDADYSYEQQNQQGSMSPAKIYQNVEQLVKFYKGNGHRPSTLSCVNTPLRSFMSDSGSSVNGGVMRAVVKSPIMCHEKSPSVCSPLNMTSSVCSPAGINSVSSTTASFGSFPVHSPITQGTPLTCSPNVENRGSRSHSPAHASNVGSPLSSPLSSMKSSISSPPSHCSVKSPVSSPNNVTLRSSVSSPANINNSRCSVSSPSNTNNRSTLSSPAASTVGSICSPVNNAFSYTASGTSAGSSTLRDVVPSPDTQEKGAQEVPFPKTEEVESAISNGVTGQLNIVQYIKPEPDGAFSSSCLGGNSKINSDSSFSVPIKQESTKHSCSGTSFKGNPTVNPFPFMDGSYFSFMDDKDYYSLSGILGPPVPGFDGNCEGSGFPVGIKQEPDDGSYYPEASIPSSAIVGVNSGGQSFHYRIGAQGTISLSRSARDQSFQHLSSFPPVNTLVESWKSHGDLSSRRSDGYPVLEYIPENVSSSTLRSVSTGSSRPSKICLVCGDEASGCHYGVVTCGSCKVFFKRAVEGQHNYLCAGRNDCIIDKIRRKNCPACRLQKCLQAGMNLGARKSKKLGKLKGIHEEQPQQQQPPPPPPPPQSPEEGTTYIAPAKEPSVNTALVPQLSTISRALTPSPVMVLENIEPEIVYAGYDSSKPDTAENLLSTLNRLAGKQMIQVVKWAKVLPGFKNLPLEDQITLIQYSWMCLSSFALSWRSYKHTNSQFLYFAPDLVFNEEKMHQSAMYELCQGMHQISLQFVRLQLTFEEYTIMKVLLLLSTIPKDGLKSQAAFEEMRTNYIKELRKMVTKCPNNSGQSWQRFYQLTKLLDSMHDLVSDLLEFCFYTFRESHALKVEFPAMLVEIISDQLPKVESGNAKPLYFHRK
In short: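 Gal4-steroid receptor LBD fusion plasmid plus GAL4_UAS (5 copies, E1b TATA)-luciferase reporter, 50 ng/well each, transfected 16 h into COS-7 cells grown in phenol red-free DMEM with 10% charcoal/dextran-treated FBS. Compound treatment 20 h, then luciferase read-out. Antagonist mode uses 3 nM aldosterone (hMR) or 5 nM 17β-estradiol (hER). Values are the average of at least duplicate determinations.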

Cn1c(C#N)ccc1-c1cc(F)c2c(c1)C(C)(C)C(=O)N2
Vd [1]: 3.9 L/kg | IC50 (Progesterone receptor): 4.1 nM | Activity (Rhesus monkey): 0 | clearance [2]: 4 mL/min/kg | Activity [3]: inactive
